ChEMBL document CHEMBL4602720, “Degradation versus Inhibition: Development of Proteolysis-Targeting Chimeras for Overcoming Statin-Induced Compensatory Upregulation of 3-Hydroxy-3-methylglutaryl Coenzyme A Reductase” (J Med Chem, 2020)
Calls of active or inactive are those of the source. The calls are words filed in the database; no cut-off is given here.

How the values were obtained:
[1] = target: T1, Protein cereblon/3-hydroxy-3-methylglutaryl-coenzyme A reductase (Cricetulus griseus) (UniProt P00347+G3H338); test: (§1) Protac activity at CRBN/HMGCR in Insig-1/Insig-2 deficient Chinese hamster SRD15 cells assessed as induction of HMGCR degradation after 16 hrs by immunoblotting analysis
Outline: (§2)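 SRD15 cells treated with compound at varying concentrations for 16 h, final DMSO ≤0.1%; RIPA lysates (Lowry protein) immunoblotted for HMGCR, densitometry normalized to actin, DMSO set to 1; DC50 = concentration giving 50% loss versus DMSO, fitted to dose-response curve, mean of 3 independent experiments.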

[2] = target: T2, Protein cereblon/3-hydroxy-3-methylglutaryl-coenzyme A reductase (Cricetulus griseus, UniProt P00347+G3H338); test: as §1; outline: as §2
T2 sequence (P00347 whole entry): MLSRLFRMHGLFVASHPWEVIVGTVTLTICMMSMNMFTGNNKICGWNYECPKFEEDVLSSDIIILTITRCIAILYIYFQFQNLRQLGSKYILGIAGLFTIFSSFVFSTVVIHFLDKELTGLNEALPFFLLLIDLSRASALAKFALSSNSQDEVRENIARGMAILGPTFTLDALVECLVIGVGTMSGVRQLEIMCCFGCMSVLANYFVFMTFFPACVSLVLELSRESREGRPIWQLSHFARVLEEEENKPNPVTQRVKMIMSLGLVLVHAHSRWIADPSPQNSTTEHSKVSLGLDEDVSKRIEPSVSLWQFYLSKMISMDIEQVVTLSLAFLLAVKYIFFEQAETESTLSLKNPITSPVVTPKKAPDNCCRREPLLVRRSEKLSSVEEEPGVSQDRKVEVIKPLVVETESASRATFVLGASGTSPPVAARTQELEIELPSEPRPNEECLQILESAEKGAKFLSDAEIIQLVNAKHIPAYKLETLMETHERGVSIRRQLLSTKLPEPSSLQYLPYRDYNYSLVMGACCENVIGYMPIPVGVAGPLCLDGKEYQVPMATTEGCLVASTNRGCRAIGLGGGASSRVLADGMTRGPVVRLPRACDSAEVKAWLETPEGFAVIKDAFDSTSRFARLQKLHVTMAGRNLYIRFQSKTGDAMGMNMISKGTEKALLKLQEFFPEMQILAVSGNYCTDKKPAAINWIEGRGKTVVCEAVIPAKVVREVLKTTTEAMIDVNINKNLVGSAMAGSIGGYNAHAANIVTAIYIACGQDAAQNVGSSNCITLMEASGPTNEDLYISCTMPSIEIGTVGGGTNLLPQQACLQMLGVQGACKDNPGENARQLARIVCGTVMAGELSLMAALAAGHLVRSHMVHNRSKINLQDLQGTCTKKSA
T2 sequence (G3H338 whole entry): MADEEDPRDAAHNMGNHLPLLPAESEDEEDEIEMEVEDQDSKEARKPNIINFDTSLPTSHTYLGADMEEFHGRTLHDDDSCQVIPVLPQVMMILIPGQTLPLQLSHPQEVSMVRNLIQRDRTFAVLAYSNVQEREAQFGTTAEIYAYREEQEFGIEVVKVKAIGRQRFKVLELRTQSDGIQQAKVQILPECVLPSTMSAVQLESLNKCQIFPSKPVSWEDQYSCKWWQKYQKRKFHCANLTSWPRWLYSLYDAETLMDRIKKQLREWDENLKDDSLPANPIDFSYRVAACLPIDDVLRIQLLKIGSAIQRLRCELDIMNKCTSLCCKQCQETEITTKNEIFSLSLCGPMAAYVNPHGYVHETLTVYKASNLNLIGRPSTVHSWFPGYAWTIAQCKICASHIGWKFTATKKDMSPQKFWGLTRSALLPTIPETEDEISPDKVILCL

[3] = target: T1, Protein cereblon/3-hydroxy-3-methylglutaryl-coenzyme A reductase (Cricetulus griseus); test: Protac activity at CRBN/HMGCR in Insig-1/Insig-2 deficient Chinese hamster SRD15 cells assessed as HMGCR level at 3 uM after 16 hrs by immunoblotting analysis (reference value: 1)
Outline: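 Dose-response in SRD15 cells in Medium A with 5% FBS, 16 h treatment, DMSO final 0.1% or lower. RIPA lysates immunoblotted for HMGCR. HMGCR densitometry normalized to actin, with the DMSO group set to 1. Three repeats. DC50 is taken from a dose-response fit of the semi-quantitative blots, mean of 3 independent experiments.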

[4] = target: T1, Protein cereblon/3-hydroxy-3-methylglutaryl-coenzyme A reductase (Cricetulus griseus); test: Protac activity at CRBN/HMGCR in Insig-1/Insig-2 deficient Chinese hamster SRD15 cells assessed as HMGCR level at 1 uM after 16 hrs in presence of 10 uM pomalidomide by immunoblotting analysis (reference value: 1)
[5] = target: T1, Protein cereblon/3-hydroxy-3-methylglutaryl-coenzyme A reductase (Cricetulus griseus); test: Protac activity at CRBN/HMGCR in 5'-CCAGAAACUGAAGAUGAAA-3' siRNA transfected in Insig-1/Insig-2 deficient Chinese hamster SRD15 cells assessed as induction of HMGCR degradation at 1 uM after 16 hrs by immunoblotting analysis
Outline: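 SRD15 cells (Insig-1/Insig-2-deficient CHO-7) in Medium A with 5% FBS at 37 °C, 5% CO2; transfected with negative-control or Crbn-targeting siRNA duplexes for 48 h, then given 1 μM degrader for 16 h. HMGCR by SDS-PAGE immunoblot of RIPA lysates. Knockdown efficiency checked by qRT-PCR against hamster GAPDH, comparative CT method. n = 3 independent experiments.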

[6] = target: Protein cereblon/3-hydroxy-3-methylglutaryl-coenzyme A reductase (Homo sapiens) (UniProt P04035+Q96SW2); test: Protac activity at human Flag-tagged CRBN/Myc-tagged HMGCR expressed in HEK293T cells assessed as induction of HMGCR immunoprecipitation 1 uM preincubated for 16 hrs followed by atorvastatin addition addition and measured after 5 hrs in presence of MG132 by Western blot analysis; assay type: cell-based; details: HEK-293T
Protein cereblon/3-hydroxy-3-methylglutaryl-coenzyme A reductase (Homo sapiens), sequence (P04035 whole entry, looked up): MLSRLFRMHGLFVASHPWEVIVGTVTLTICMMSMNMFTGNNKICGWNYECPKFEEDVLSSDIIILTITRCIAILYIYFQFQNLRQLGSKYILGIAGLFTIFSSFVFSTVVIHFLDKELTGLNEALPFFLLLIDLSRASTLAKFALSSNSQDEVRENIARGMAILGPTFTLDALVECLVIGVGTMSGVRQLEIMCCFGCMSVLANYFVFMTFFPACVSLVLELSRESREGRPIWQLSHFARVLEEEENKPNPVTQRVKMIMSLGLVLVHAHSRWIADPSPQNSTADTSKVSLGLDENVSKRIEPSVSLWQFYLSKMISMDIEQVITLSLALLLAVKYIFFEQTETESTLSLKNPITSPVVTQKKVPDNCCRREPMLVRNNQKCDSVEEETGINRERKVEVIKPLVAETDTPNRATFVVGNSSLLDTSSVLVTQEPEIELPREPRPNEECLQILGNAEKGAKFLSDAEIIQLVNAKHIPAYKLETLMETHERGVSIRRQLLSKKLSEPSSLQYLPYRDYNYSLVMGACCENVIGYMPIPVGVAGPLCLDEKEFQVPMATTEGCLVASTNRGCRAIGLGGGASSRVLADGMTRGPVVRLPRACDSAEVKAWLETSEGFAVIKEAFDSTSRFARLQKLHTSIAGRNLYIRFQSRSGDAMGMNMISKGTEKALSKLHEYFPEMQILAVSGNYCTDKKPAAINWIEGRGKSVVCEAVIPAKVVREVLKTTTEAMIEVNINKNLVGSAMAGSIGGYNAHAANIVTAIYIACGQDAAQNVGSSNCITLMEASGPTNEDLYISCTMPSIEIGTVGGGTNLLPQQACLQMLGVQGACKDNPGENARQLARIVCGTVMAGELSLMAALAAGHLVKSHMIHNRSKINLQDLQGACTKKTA
Protein cereblon/3-hydroxy-3-methylglutaryl-coenzyme A reductase (Homo sapiens), sequence (Q96SW2 whole entry, looked up): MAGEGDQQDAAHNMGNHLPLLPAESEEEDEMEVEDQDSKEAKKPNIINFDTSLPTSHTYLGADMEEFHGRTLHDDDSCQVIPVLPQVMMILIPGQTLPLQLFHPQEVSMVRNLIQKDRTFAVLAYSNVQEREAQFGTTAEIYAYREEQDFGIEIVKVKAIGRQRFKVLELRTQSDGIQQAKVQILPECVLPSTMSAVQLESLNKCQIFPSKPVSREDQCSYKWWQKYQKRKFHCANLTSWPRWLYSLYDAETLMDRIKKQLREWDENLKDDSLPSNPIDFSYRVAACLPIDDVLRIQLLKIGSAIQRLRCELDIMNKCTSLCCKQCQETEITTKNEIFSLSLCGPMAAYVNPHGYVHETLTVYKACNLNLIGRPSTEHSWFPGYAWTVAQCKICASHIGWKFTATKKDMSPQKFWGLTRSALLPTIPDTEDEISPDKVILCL

SMILES: CC(C)c1c(C(=O)Nc2ccccc2)c(-c2cccc(OCCCc3cn(CCOCCOCCOCCOCCNc4cccc5c4C(=O)N(C4CCC(=O)NC4=O)C5=O)nn3)c2)c(-c2ccc(F)cc2)n1CC[C@@H](O)C[C@@H](O)CC(=O)O (stereo partly specified)
- Activity [1]: Dose-dependent effect
- DC50 [2]: 100 nM
- fold change (FC) [3]: 0.3
- fold change (FC) [4]: 1
- Activity [5]: inactive
- Activity [6]: inactive
